The subject of data set [1] is PC-3. Briefly: In vivo antitumor efficacy in human PC3 cells xenografted athymic nude mouse assessed as inhibition of tumor growth at 50 mg/kg, ip for 21 days relative to vehicle treated control. It is filed as functional, organism-based. Also on record: dose 50 mg/kg. The method in brief: (§1)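 Athymic nude mice given PC-3 cells sc (1 × 10⁶ per mouse); at about 50 mm³, randomized (n = 7) and dosed once daily for 21 days either ip at 50 mg/kg (vehicle saline/PEG400/DMSO/Tween 80, 65:20:10:5) or by oral gavage at 100 mg/kg (vehicle 0.5% methylcellulose/0.1% Tween 80 in water). Tumor volume measured weekly by calipers (width² × length × 0.52); phospho-proteins checked by Western blotting of tumor lysates.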

In data set [2] the test system is PC-3. Briefly: In vivo antitumor efficacy in human PC3 cells xenografted athymic nude mouse assessed as decrease in phosphorylation of Akt at Ser473 in tumor at 50 mg/kg, ip for 21 days relative to vehicle treated control. It is filed as functional, organism-based. Also on record: dose 50 mg/kg. The method in brief:
as §1
A general note: A xenograft is tissue or cells of one species grown in another, often human tumour cells in immunodeficient mice.

Data set [3] concerns LNCaP. Description: Induction of PHLPP1 localization to human LNCAP cell membrane after 24 hrs by immunofluorescence staining analysis. It is filed as functional, cell-based. The method in brief:
(§2)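 LNCaP cells on poly-L-lysine-coated surfaces, treated in serum-free medium for 24 h. Fixed in 4% formaldehyde, permeabilized with 0.1% Triton X-100, blocked in 1% FBS, primary antibody (1:300) overnight, then Alexa Fluor secondary 2 h; DAPI nuclei; confocal imaging with cross-sectional fluorescence intensity analysis.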

The subject of data set [4] is PC-3. Description: In vivo antitumor efficacy in human PC3 cells xenografted athymic nude mouse assessed as decrease in phosphorylation of IKK in tumor at 50 mg/kg, ip for 21 days relative to vehicle treated control. Also on record: dose 50 mg/kg. It is filed as functional, organism-based. Summed up:
as §1

Data set [5] deals with T1, 3-phosphoinositide-dependent protein kinase 1 (Homo sapiens, UniProt O15530).
T1 sequence (O15530 whole entry): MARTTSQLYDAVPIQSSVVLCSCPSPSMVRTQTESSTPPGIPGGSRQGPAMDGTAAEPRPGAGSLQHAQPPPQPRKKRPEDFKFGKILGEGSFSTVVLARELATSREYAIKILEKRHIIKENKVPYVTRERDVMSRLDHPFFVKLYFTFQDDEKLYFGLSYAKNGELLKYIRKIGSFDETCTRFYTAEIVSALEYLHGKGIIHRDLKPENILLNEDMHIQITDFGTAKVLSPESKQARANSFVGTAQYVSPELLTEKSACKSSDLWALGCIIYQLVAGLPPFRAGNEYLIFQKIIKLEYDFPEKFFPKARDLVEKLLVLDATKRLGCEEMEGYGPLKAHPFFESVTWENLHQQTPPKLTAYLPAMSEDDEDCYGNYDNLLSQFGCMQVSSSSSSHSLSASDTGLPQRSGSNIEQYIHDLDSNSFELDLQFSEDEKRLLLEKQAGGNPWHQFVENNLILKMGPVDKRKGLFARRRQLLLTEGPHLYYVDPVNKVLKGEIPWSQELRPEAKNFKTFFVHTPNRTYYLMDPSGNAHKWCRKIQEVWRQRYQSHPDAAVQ
Briefly: Binding affinity to GST-tagged PH domain of PDK1 (unknown origin) by surface Plasmon resonance spectroscopy. Summed up: (§3)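 SPR: GST-tagged PH domain fusion protein immobilized on CM5 chip by amine coupling to about 17000 RU. Analyte injected at 1–20 µM at 30 µL/min; DMSO in samples and running buffer ≤1% (v/v). Kd obtained from sensorgram fitting.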

For data set [6], the system named is LNCaP. Briefly: Induction of PHLPP1 localization to human LNCAP cell membrane at 5 uM after 24 hrs by immunofluorescence staining analysis. It is filed as functional, cell-based. Summed up:
as §2

The subject of data set [7] is LNCaP. Briefly: Antiproliferative activity against human LNCAP cells assessed as suppression of cell viability after 24 hrs by MTT assay. It is filed as functional, cell-based. The method in brief: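 LNCaP cells seeded at 5000/well on poly-L-lysine-coated plates in 10% FBS; 24 h later exposed to agents in serum-free medium for 24 h. Viability expressed as percent of vehicle control; IC50 derived.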
(In general: Formazan colour is commonly taken as a measure of viable cells.)

The target of data set [8] is T2, PH domain leucine-rich repeat-containing protein phosphatase 1 (Homo sapiens, UniProt O60346). Description: Binding affinity to GST-tagged PH domain of PHLPP1 (unknown origin) by surface Plasmon resonance spectroscopy. The method in brief:
as §3

For the next data set, the system named is PrEC. Briefly: Antiproliferative activity against human PrEC cells assessed as suppression of cell viability after 24 hrs by MTT assay in serum free medium. It is filed as cell-based.
For data set [9], the system named is PC-3. Briefly: In vivo antitumor efficacy in human PC3 cells xenografted athymic nude mouse assessed as decrease in phosphorylation of IKK in tumor at 100 mg/kg, po for 21 days relative to vehicle treated control. It is filed as functional, organism-based. Also on record: dose 100 mg/kg. Summed up:
as §1

In data set [10] the target is RAC-alpha serine/threonine-protein kinase (Homo sapiens, UniProt P31749). Briefly: Binding affinity to GST-tagged PH domain of AKT (unknown origin) by surface Plasmon resonance spectroscopy. Summed up:
as §3

The subject of data set [11] is LNCaP. Briefly: Induction of ILK localization to human LNCAP cell membrane at 5 uM after 24 hrs by immunofluorescence staining analysis. It is filed as functional, cell-based. Summed up: as §2
Data set [12] has as its system LNCaP. Description: Induction of Akt-PHLPP1 complex to human LNCAP cell membrane after 24 hrs by immunofluorescence staining analysis. It is filed as functional, cell-based.
The target in data set [13] is T2, PH domain leucine-rich repeat-containing protein phosphatase 1. Description: Inhibition of PHLPP1-mediated reduction in phosphorylation of IKK in human LNCAP cells after 24 hrs by Western blot analysis. It is filed as cell-based. The method in brief:
(§4)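 LNCaP or PC-3 cells treated at various concentrations for 24 h in serum-free medium. Lysed in SDS buffer (50 mM Tris pH 8, 10 mM EDTA, 1% SDS, protease inhibitors); equal protein run on SDS-PAGE and transferred to nitrocellulose. Primary antibodies 1:1000 overnight at 4 °C, HRP secondary 1:2000; detected by ECL.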
A general note: A western blot detects proteins with antibodies after separation by electrophoresis.

Data set [14] relates to PC-3. Description: In vivo antitumor efficacy in human PC3 cells xenografted athymic nude mouse assessed as decrease in phosphorylation of MDM2 in tumor at 50 mg/kg, ip for 21 days relative to vehicle treated control. It is filed as functional, organism-based. Also on record: dose 50 mg/kg. The method in brief:
as §1

The target in a further data set is T3, Scaffold protein ILK (Homo sapiens, UniProt Q13418).
T3 sequence (Q13418 whole entry): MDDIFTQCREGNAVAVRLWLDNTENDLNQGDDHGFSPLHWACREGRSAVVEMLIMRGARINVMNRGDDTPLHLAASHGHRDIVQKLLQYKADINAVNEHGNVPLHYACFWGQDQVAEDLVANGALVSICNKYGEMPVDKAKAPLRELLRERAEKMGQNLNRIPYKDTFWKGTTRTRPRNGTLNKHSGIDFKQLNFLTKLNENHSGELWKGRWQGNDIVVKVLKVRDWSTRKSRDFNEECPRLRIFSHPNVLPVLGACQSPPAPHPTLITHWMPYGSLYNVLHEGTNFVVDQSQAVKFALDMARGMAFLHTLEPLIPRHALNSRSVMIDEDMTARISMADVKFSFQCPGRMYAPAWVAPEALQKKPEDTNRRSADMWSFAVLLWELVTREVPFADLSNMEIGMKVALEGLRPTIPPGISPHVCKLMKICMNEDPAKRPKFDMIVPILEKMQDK
Description: Binding affinity to GST-tagged PH domain of ILK (unknown origin) by surface Plasmon resonance spectroscopy. Summed up: as §3

In data set [15] the target is T2, PH domain leucine-rich repeat-containing protein phosphatase 1. Description: Inhibition of PHLPP1-mediated reduction in phosphorylation of IKK in human PC3 cells after 24 hrs by Western blot analysis. It is filed as cell-based. As to conditions: PC-3. The method in brief: as §4
The subject of data set [16] is LNCaP. Briefly: Induction of Akt localization to human LNCAP cell membrane at 5 uM after 24 hrs by immunofluorescence staining analysis. It is filed as functional, cell-based. The method in brief:
as §2

The target in data set [17] is T2, PH domain leucine-rich repeat-containing protein phosphatase 1. As to conditions: LNCaP, 2.5 to 25 uM.

The source of these data is ChEMBL document CHEMBL3414473.

The source made the active and inactive calls. No cut-off for these calls is given here.

T2 sequence (O60346 whole entry, the tested form may be a part): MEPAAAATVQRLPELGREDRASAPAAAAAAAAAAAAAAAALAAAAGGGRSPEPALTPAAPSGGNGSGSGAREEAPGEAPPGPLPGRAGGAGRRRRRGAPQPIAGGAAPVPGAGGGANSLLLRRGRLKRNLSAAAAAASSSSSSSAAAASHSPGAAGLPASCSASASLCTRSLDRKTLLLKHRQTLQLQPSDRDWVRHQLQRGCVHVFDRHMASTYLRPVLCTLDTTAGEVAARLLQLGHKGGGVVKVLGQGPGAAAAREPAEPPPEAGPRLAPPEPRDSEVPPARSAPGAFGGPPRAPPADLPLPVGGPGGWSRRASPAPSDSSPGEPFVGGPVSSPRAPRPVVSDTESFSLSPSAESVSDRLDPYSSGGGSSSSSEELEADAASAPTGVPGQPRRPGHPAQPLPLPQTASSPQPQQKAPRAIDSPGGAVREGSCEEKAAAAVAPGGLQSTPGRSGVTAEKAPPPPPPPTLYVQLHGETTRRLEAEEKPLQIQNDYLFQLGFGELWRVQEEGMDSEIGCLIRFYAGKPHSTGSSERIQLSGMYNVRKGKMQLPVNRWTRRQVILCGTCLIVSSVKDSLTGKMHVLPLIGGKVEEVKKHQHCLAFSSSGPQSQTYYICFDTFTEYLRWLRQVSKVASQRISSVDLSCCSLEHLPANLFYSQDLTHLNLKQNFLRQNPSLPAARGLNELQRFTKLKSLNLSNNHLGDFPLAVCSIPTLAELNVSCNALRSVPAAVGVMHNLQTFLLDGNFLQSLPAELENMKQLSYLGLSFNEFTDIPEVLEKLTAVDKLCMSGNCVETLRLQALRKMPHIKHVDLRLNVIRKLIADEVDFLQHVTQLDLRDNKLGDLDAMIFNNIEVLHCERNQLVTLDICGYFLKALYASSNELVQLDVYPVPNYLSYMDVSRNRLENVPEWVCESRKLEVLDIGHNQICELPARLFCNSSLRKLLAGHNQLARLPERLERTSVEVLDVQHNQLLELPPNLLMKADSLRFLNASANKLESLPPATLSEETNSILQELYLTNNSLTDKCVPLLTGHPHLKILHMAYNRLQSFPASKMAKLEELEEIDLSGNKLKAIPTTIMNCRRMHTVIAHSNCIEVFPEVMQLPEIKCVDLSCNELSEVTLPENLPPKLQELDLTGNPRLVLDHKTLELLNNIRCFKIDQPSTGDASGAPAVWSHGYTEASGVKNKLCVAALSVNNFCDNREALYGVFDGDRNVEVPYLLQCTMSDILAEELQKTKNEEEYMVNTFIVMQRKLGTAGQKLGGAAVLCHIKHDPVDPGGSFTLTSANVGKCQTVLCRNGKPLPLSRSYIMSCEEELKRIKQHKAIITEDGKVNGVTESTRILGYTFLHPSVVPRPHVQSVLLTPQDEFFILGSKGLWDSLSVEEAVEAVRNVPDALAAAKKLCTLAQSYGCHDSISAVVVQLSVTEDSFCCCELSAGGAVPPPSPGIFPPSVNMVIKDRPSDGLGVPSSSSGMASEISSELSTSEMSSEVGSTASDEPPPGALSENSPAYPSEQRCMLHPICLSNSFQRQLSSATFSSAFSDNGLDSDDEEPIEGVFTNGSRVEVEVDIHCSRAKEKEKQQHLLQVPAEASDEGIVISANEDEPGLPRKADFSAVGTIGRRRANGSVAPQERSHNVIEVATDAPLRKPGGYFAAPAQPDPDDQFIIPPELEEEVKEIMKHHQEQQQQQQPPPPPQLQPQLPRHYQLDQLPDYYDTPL
RAC-alpha serine/threonine-protein kinase, sequence (P31749 whole entry, the tested form may be a part): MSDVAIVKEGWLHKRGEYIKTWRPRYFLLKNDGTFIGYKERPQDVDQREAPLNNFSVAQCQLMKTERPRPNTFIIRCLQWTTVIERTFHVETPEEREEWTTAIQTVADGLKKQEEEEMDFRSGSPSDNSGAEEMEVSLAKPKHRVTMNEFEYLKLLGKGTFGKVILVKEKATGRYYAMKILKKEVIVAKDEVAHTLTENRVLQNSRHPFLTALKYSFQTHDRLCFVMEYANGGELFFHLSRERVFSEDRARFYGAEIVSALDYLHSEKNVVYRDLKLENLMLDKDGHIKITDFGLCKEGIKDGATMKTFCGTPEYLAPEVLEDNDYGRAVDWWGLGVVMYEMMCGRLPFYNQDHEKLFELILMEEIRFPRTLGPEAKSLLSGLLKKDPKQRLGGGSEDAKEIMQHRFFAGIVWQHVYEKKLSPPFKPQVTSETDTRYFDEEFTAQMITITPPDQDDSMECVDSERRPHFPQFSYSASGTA

As a reminder, the Kd is the constant that tells how readily two partners part at equilibrium. The low end stands for tighter binding, the high end for weaker binding. One may read the IC50 as the concentration that inhibits the measured activity by half. As for `Cc1c(S(N)(=O)=O)cc2c(c1C)OC(C)(CCCC(C)C)CC2` (centres undefined), the outcome in the data set with PC-3 [1], in the data set with LNCaP [6], in the data set on PC-3 [9] and in the data set with LNCaP [16] was Active. Further, the inhibition result (with PC-3 [2]; in the data set on PC-3 [4]; with PC-3 [14]; in data set [17]) was “Active” in each case. Moreover, the Activity entry was “Dose-dependent effect” in the data set on LNCaP [3], “Non-toxic” with PrEC and “Dose-dependent effect” in the data set on LNCaP [12]. The equilibrium dissociation constant (Kd) was 19500 nM in data set [5], 720 nM in data set [8], 200 nM in data set [10] and 6200 nM at Scaffold protein ILK. Besides, the IC50 in the data set on LNCaP [7] is 3000 nM. In the data set on LNCaP [11], the outcome was inactive. In addition, the inhibition entry in data set [13] and in data set [15] was “Dose-dependent effect” throughout.
